The source made the active and inactive calls. No cut-off for these calls is given here.
Legend:
[1] = Ratio of drug level in brain to plasma in Sprague-Dawley rat at 10 mg/kg, po after 1 hr; type: ADME, organism-based; set-up: dose 10 mg/kg, route oral; conditions: brain and plasma, read-out: BPR
In short: (§1)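 Sprague–Dawley rats, three animals per route; i.v. dose 5 mg/kg and oral 10 mg/kg. Brain concentrations and brain/plasma ratios taken from the oral dosing at 1 and 4 h post-dose.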

[2] = Cmax in CD1 mouse at 10 mg/kg, po after 6 hrs; type: ADME, organism-based; set-up: dose 10 mg/kg, route oral; conditions: in vivo
In short: (§2)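 CD-1 mice, three animals, dosed i.v. at 5 mg/kg and by oral gavage at 10 mg/kg. Plasma CL, Vd, t1/2, Cmax, Tmax, oral AUC and F% were derived. Brain concentrations and brain/plasma ratios at 1 and 4 h were taken from the i.v. dosing.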

[3] = target: Melanocyte-stimulating hormone receptor (Homo sapiens, UniProt Q01726); test: Displacement of [125I]NDPMSH from human MC1R expressed in HEK293 cells at 10 uM; type: cell-based
Melanocyte-stimulating hormone receptor, sequence (Q01726 whole entry, looked up): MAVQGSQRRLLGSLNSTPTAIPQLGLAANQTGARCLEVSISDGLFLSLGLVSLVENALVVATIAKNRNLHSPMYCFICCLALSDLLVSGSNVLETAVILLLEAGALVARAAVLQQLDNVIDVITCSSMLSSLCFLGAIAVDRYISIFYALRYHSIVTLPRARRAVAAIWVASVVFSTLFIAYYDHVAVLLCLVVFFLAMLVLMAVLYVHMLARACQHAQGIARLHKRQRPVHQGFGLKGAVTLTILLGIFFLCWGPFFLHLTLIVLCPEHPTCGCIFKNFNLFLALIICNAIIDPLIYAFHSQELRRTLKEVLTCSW

[4] = Half life in Sprague-Dawley rat at 5 mg/kg, iv and 10 mg/kg, po; type: ADME, organism-based; conditions: in vivo
Mus musculus [5] = test: Increase in body weight in Lewis lung carcinoma bearing C57BL/6J mouse at 9 mg/kg, ip bid after 4 days; type: functional, organism-based; set-up: dose 9 mg/kg
In short: (§3)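 Male C57BL/6J mice inoculated with Lewis lung carcinoma cells. From day 11 after inoculation, mice were dosed i.p. twice daily at 3 or 9 mg/kg for 4 days and compared with vehicle-treated tumor-bearing controls. Food intake and body weight were recorded; lean body mass was measured by DEXA.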

[6] = Half life in CD1 mouse at 5 mg/kg, iv; type: ADME, organism-based; set-up: dose 5 mg/kg, route intravenous; conditions: in vivo; in short: as §2
[7] = Bioavailability in CD1 mouse at 10 mg/kg, po; type: ADME, organism-based; conditions: in vivo; in short: as §2
[8] = Tmax in CD1 mouse at 10 mg/kg, po; type: ADME, organism-based; set-up: dose 10 mg/kg, route oral; conditions: in vivo
In short: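 CD-1 mice, three animals per route; single i.v. dose at 5 mg/kg and oral gavage at 10 mg/kg. Plasma PK parameters derived; brain concentrations and brain/plasma ratios taken from the i.v. dosing at 1 and 4 h.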

[9] = Ratio of drug level in brain to plasma in CD1 mouse at 5 mg/kg, iv after 1 hr; type: ADME, organism-based; set-up: dose 5 mg/kg, route intravenous; conditions: brain and plasma, read-out: BPR
[10] = Clearance in Sprague-Dawley rat at 5 mg/kg, iv and 10 mg/kg, po; type: ADME, organism-based; conditions: in vivo
[11] = Ratio of drug level in brain to plasma in Sprague-Dawley rat at 10 mg/kg, po after 4 hrs; type: ADME, organism-based; set-up: dose 10 mg/kg, route oral; conditions: brain and plasma, read-out: BPR; in short: as §1
[12] = AUC in dog at 5 mg/kg, iv; type: ADME, organism-based, Canis lupus familiaris; set-up: dose 5 mg/kg, route intravenous; conditions: plasma
[13] = AUC in Sprague-Dawley rat at 10 mg/kg, po; type: ADME, organism-based; set-up: dose 10 mg/kg, route oral; conditions: plasma
Mus musculus [14] = test: Increase in food intake in Lewis lung carcinoma bearing C57BL/6J mouse at 9 mg/kg, ip bid after 4 days; type: functional, organism-based; set-up: dose 9 mg/kg; in short: as §3
[15] = Volume of distribution in dog at 5 mg/kg, iv; type: ADME, organism-based, Canis lupus familiaris; set-up: dose 5 mg/kg, route intravenous; conditions: in vivo
[16] = AUC in CD1 mouse at 10 mg/kg, po; type: ADME, organism-based; set-up: dose 10 mg/kg, route oral; conditions: plasma; in short: as §2
[17] = Tmax in Sprague-Dawley rat at 5 mg/kg, iv and 10 mg/kg, po; type: ADME, organism-based; conditions: in vivo; in short: as §1
[18] = Drug level in Sprague-Dawley rat brain at 10 mg/kg, po after 4 hrs; type: ADME, organism-based; set-up: dose 10 mg/kg, route oral; conditions: read-out: Drug uptake
[19] = Cmax in Sprague-Dawley rat at 10 mg/kg, po; type: ADME, organism-based; set-up: dose 10 mg/kg, route oral; conditions: in vivo
Cytochrome P450 2C19 = Cytochrome P450 2C19 (Homo sapiens, UniProt P33261); test: Inhibition of CYP2C19; type: ADME
Cytochrome P450 2C19, sequence (P33261 whole entry): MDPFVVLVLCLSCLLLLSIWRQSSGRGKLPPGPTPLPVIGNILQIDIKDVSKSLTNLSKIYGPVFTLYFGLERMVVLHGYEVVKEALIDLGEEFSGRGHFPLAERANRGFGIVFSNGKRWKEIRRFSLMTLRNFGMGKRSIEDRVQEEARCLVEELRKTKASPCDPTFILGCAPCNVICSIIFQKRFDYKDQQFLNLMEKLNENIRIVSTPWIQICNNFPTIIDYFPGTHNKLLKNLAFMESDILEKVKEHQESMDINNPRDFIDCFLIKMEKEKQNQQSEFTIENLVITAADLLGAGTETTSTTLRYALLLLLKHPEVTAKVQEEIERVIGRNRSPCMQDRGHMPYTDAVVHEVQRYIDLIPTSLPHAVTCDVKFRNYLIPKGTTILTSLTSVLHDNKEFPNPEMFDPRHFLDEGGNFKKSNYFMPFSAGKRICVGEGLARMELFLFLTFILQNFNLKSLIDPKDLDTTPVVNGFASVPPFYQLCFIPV

Kp at 1 h [1]: 0.1
Cmax [2]: 132 ng/mL
Activity [3]: 20%
half-life [4]: 2.2 h
half-life [6]: 3.5 h
bioavailability [7]: 23%
Tmax [8]: 0.5 h
Kp at 1 h [9]: 2.4
clearance [10]: 13 mL/min/kg
Kp at 4 h [11]: 0.3
AUC [12]: 2510 ng·h/mL
AUC [13]: 1870 ng·h/mL
Vd [15]: 11.8 L/kg
AUC [16]: 1160 ng·h/mL
Tmax [17]: 6 h
concentration at 4 h [18]: 27 ng/g
Cmax [19]: 163 ng/mL
IC50 (Cytochrome P450 2C19): > 10 µM
SMILES: CC(C)C[C@H](NC(=O)CCN(C)C)c1cc(Cl)ccc1N1CCN(C(=O)[C@H](C)Cc2ccc(Cl)cc2)CC1
Activity (Mus musculus [5]): Active
Activity (Mus musculus [14]): Active

Source: ChEMBL document CHEMBL1138325, “Design, synthesis, in vitro, and in vivo characterization of phenylpiperazines and pyridinylpiperazines as potent and selective antagonists of the melanocortin-4 receptor” (J Med Chem, 2007)
